Key:
U-266 = experiment: Antitumor activity against human U266 cells assessed as cell proliferation after 24 hrs by MTT assay; assay type: functional, cell-based; settings: U-266, 24 h
Outline: (§1)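 Cells seeded at 2000 per well in 96-well plates and allowed to adhere. Compounds in DMSO, diluted in culture medium, added at 0.1–100 μM (eight wells per concentration) for 24 h. DMSO vehicle control. MTT 0.5 mg/mL (in PBS) for 4 h, then medium removed and DMSO added, absorbance read at 570 nm. IC50 from concentration vs percent absorbance plot. Mean ± SD, n = 4.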

Mus musculus [1] = experiment: Toxicity in […] H22 tumor-nearing ICR mouse assessed as decrease in ratio of granulocytic and erythroid cell system at 10 mg/kg, ip for 7 days measured on day 9; assay type: organism-based, Erythrocyte; set-up: dose 10 mg/kg, route intraperitoneal; scale not given: the % may be the effect or the level left; settings: in vivo, 168 h
Outline: (§2)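 H22-bearing ICR mice dosed ip 10 mg/kg/day in 10% ethanol for 7 days from day 2, with vehicle controls. Killed day 9 and femoral marrow flushed. Nucleated cells counted with a Coulter Counter. Granulocytic and erythroid cells per femur counted on May-Grünwald-Giemsa-stained marrow smears.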

HEK293 = experiment: Cytotoxicity against human HEK293 cells assessed as cell proliferation after 24 hrs by MTT assay; assay type: cell-based; settings: HEK293, 24 h; outline: as §1
Mus musculus [2] = experiment: Toxicity in […] H22 tumor-nearing ICR mouse assessed as decrease in total nucleated bone marrow cells at 10 mg/kg, ip for 7 days measured on day 9; assay type: organism-based; set-up: dose 10 mg/kg, route intraperitoneal; scale not given: the % may be the effect or the level left; settings: in vivo, 168 h; outline: as §2
RPMI-8226 = experiment: Antitumor activity against human RPMI8226 cells assessed as cell proliferation after 24 hrs by MTT assay; assay type: functional, cell-based; settings: RPMI-8226, 24 h; outline: as §1
HepG2 = experiment: Antitumor activity against human HepG2 cells assessed as cell proliferation after 24 hrs by MTT assay; assay type: functional, cell-based; settings: HepG2, 24 h; outline: as §1
Mus musculus [3] = experiment: Toxicity in […] H22 tumor-nearing ICR mouse assessed as body weight at 10 mg/kg, ip for 7 days measured on day 9 relative to control; assay type: organism-based; set-up: dose 10 mg/kg, route intraperitoneal; settings: in vivo, 168 h
Outline: (§3)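 H22-bearing ICR mice (10 per group, plus a saline-injected normal group) dosed ip at 10 mg/kg/day in 10% ethanol for 7 days from day 2. Vehicle given to controls. On day 9 blood was taken for WBC count, and body weight, thymus and spleen were weighed. Thymus or spleen index = organ weight (mg)/body weight (g).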

SK-OV-3 = experiment: Antitumor activity against human SKOV3 cells assessed as cell proliferation after 24 hrs by MTT assay; assay type: functional, cell-based; settings: SK-OV-3, 24 h; outline: as §1
PANC-1 = experiment: Antitumor activity against human PANC1 cells assessed as cell proliferation after 24 hrs by MTT assay; assay type: functional, cell-based; settings: PANC-1, 24 h; outline: as §1
Mus musculus [4] = experiment: Toxicity in […] H22 tumor-nearing ICR mouse assessed as spleen index at 10 mg/kg, ip for 7 days measured on day 9 relative to control; assay type: organism-based; set-up: dose 10 mg/kg, route intraperitoneal; settings: in vivo, 168 h; outline: as §3
PBMC = experiment: Cytotoxicity against human PBMC assessed as cell proliferation after 24 hrs by MTT assay; assay type: cell-based; outline: as §1
H22 = experiment: Antitumor activity against mouse H22 tumor-nearing ICR mouse assessed as inhibition of tumor growth at 10 mg/kg, ip for 7 days measured on day 9; assay type: functional; settings: route intraperitoneal
Outline: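 ICR mice given H22 ascites cells from serial passage, 0.2 ml of 1×10^7 cells/ml injected subcutaneously into right flank, 10 mice per group. From day 2, 10 mg/kg/day ip in 10% ethanol (10 ml/kg) for 7 days. Cyclophosphamide 10 mg/kg as reference, vehicle-treated tumor model group. Killed day 9, tumors weighed. Inhibition = (model − treated tumor weight)/model weight × 100%.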

Mus musculus [5] = experiment: Toxicity in […] H22 tumor-nearing ICR mouse assessed as white blood cell count at 10 mg/kg, ip for 7 days measured on day 9 relative to control; assay type: organism-based; set-up: dose 10 mg/kg, route intraperitoneal; settings: in vivo, 168 h; outline: as §3
Mus musculus [6] = experiment: Toxicity in […] H22 tumor-nearing ICR mouse assessed as thymus index at 10 mg/kg, ip for 7 days measured on day 9 relative to control; assay type: organism-based; set-up: dose 10 mg/kg, route intraperitoneal; settings: in vivo, 168 h; outline: as §3
MCF7 = experiment: Antitumor activity against human MCF7 cells assessed as cell proliferation after 24 hrs by MTT assay; assay type: functional, cell-based; settings: MCF7, 24 h; outline: as §1
PC-3 = experiment: Antitumor activity against human PC3 cells assessed as cell proliferation after 24 hrs by MTT assay; assay type: functional, cell-based; settings: PC-3, 24 h; outline: as §1
MDA-MB-231 = experiment: Antitumor activity against human MDA-MB-231 cells assessed as cell proliferation after 24 hrs by MTT assay; assay type: functional, cell-based; settings: MDA-MB-231, 24 h; outline: as §1

Compound: O=C1C=CC(O)(c2cc(=O)cco2)C=C1
- IC50 (U-266): 9.44 µM
- Activity (Mus musculus [1]): Non-toxic
- IC50 (HEK293): 30 µM
- Activity (Mus musculus [2]): Non-toxic
- IC50 (RPMI-8226): 13.5 µM
- IC50 (HepG2): 1.76 µM
- Activity (Mus musculus [3]): Non-toxic
- IC50 (SK-OV-3): 0.64 µM
- IC50 (PANC-1): 3.08 µM
- Activity (Mus musculus [4]): Non-toxic
- IC50 (PBMC): 49.3 µM
- inhibition in vivo at 10 mg/kg (H22): 34.1%
- Activity (Mus musculus [5]): Non-toxic
- Activity (Mus musculus [6]): Non-toxic
- IC50 (MCF7): 0.71 µM
- IC50 (PC-3): 3.43 µM
- IC50 (MDA-MB-231): 0.38 µM

Compound: O=P1(N(CCCl)CCCl)NCCCO1 (stereo not given) [CYCLOPHOSPHAMIDE ANHYDROUS]
- inhibition in vivo at 10 mg/kg (H22): 41.7%

Compound: O=C1C=CC(O)(c2cc(=O)c3c(O)cc(O)cc3o2)C=C1 [PROTOAPIGENONE]
- IC50 (U-266): 7.66 µM
- Activity (Mus musculus [1]): 36.9%
- IC50 (HEK293): 6.79 µM
- Activity (Mus musculus [2]): 51.52%
- IC50 (RPMI-8226): 3.93 µM
- IC50 (HepG2): 7.77 µM
- Activity (Mus musculus [3]): Non-toxic
- IC50 (SK-OV-3): 0.71 µM
- IC50 (PANC-1): 22.1 µM
- Activity (Mus musculus [4]): Non-toxic
- IC50 (PBMC): 8.11 µM
- inhibition in vivo at 10 mg/kg (H22): < 5%
- Activity (Mus musculus [5]): Non-toxic
- Activity (Mus musculus [6]): Non-toxic
- IC50 (MCF7): 5.5 µM
- IC50 (PC-3): 6.13 µM
- IC50 (MDA-MB-231): 1.7 µM

Source: ChEMBL document CHEMBL1777774, “A novel, broad-spectrum antitumor compound containing the 1-hydroxycyclohexa-2,5-dien-4-one group: the disclosure of a new antitumor pharmacophore in protoapigenone 1” (Bioorg Med Chem Lett, 2011)
